According to ChEMBL document CHEMBL4043075, “Development of Fluorinated Analogues of Perhexiline with Improved Pharmacokinetic Properties and Retained Efficacy” (J Med Chem, 2017):
pIC50: −log10 of the molar value. Activity calls are given as the source filed them. The calls are words filed in the database; no cut-off is given here.

Assays:
[1] = Drug uptake in BALB/c mouse myocardium at 10 mg/kg, po administered via gavage every 24 hrs for 7 days measured 1 hr post last dose by LC-MS/MS analysis; type: ADME, organism-based; conditions: read-out: Drug uptake
Method in brief: (§1)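 Male BALB/c mice, daily oral gavage at 10 mg/kg. Plasma and myocardium sampled 1, 4, 8 and 24 h after dosing, n = 3 per timepoint. […] Myocardium:plasma ratios taken from drug concentration or from AUC. Student's t-test used.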

[2] = Half life in human liver microsomes at 3 uM up to 45 mins in presence of NADPH by LC-MS/MS analysis; type: ADME, microsome
[3] = Half life in Sprague-Dawley rat liver microsomes at 3 uM up to 45 mins in presence of NADPH by LC-MS/MS analysis; type: ADME, microsome
CYP2D6 = CYP2D6 (Homo sapiens, UniProt P10635); assay: Drug metabolism assessed as human CYP2D6-mediated compound degradation by measuring half life at 5 uM up to 45 mins in presence of NADPH by LC-MS/MS analysis; type: ADME
Chain of CYP2D6 (P10635 whole entry, canonical isoform): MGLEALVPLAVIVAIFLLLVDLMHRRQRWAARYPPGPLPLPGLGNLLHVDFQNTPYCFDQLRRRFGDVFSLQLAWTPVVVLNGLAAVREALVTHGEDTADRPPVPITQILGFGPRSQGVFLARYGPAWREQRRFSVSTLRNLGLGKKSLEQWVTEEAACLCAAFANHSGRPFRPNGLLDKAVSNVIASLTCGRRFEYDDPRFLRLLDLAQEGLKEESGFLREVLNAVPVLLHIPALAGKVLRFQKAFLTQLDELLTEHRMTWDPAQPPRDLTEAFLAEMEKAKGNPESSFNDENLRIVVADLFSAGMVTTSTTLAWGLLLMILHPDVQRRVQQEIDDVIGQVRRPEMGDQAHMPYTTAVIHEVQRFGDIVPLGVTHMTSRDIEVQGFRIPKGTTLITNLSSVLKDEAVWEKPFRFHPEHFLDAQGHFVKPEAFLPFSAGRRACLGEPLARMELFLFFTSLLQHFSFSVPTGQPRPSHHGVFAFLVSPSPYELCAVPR

[4] = biological target: T1, Carnitine O-palmitoyltransferase 1, muscle isoform (Rattus norvegicus, UniProt Q63704); assay: Inhibition of Wistar rat heart mitochondrial CPT-1 assessed as reduction in conversion of palmitoyl CoA and L-carnitine into palmitoylcarnitine preincubated for 3 mins followed by L-carnitine and palmitoyl CoA addition measured for 3.5 mins by spectrophotometric analysis
T1 sequence (Q63704 whole entry): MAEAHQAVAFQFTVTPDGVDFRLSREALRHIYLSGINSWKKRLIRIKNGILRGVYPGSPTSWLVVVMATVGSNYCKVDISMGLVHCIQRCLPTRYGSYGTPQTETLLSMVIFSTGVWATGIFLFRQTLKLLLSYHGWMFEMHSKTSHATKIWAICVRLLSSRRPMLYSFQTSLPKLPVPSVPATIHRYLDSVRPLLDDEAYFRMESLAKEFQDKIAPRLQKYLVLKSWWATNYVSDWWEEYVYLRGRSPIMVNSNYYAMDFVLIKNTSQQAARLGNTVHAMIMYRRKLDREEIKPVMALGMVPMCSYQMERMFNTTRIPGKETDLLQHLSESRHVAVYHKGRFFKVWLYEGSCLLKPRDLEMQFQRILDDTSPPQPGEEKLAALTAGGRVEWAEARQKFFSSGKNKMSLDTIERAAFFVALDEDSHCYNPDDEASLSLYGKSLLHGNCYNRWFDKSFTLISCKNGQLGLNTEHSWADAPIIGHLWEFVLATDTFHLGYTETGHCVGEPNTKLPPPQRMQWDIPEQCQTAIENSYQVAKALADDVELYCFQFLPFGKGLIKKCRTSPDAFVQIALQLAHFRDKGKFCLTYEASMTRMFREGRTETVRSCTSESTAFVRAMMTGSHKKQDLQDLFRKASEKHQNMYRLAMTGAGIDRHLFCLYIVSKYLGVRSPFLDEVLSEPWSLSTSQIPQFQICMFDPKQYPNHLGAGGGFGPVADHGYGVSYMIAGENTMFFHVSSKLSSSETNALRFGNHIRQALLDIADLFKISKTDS

[5] = Plasma concentration in BALB/c mouse at 10 mg/kg, po administered via gavage every 24 hrs for 7 days measured at 1 hr post last dose by LC-MS/MS analysis; type: ADME, organism-based; method in brief: as §1
[6] = Plasma concentration in BALB/c mouse at 10 mg/kg, po administered via gavage every 24 hrs for 7 days measured 4 hrs post last dose by LC-MS/MS analysis; type: ADME, organism-based; method in brief: as §1
[7] = Plasma concentration in BALB/c mouse at 10 mg/kg, po administered via gavage every 24 hrs for 7 days measured 8 hrs post last dose by LC-MS/MS analysis; type: ADME, organism-based; method in brief: as §1
[8] = Drug uptake in BALB/c mouse myocardium at 10 mg/kg, po administered via gavage every 24 hrs for 7 days measured 4 hrs post last dose by LC-MS/MS analysis; type: ADME, organism-based; conditions: read-out: Drug uptake; method in brief: as §1
[9] = Drug uptake in BALB/c mouse myocardium at 10 mg/kg, po administered via gavage every 24 hrs for 7 days measured 8 hrs post last dose by LC-MS/MS analysis; type: ADME, organism-based; conditions: read-out: Drug uptake; method in brief: as §1
[10] = AUC (0 to 24 hrs) in BALB/c mouse plasma at 10 mg/kg, po administered via gavage every 24 hrs for 7 days measured post last dose by LC-MS/MS analysis; type: ADME, organism-based; parameters: dose 10 mg/kg, time < 24 hr, route oral; method in brief: as §1
[11] = AUC (0 to 24 hrs) in BALB/c mouse myocardium at 10 mg/kg, po administered via gavage every 24 hrs for 7 days measured post last dose by LC-MS/MS analysis; type: ADME, organism-based; parameters: time < 24 hr, dose 10 mg/kg, route oral; method in brief: as §1
[12] = Plasma concentration in Sprague-Dawley rat at 10 mg/kg, po administered via gavage every 24 hrs measured at 1 hr post dose by LC-MS/MS analysis; type: ADME, organism-based
Method in brief: (§2)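 Male Sprague-Dawley rats, daily oral dosing at 10 mg/kg. Plasma sampled at 1, 2, 4, 8 and 24 h after dosing, n = 3 per timepoint. Myocardium measured at 1 and 8 h. Myocardium:plasma ratio taken from drug concentration.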

[13] = Plasma concentration in Sprague-Dawley rat at 10 mg/kg, po administered via gavage every 24 hrs measured at 2 hrs post last dose by LC-MS/MS analysis; type: ADME, organism-based; method in brief: as §2
[14] = Plasma concentration in Sprague-Dawley rat at 10 mg/kg, po administered via gavage every 24 hrs measured at 4 hrs post last dose by LC-MS/MS analysis; type: ADME, organism-based; method in brief: as §2
[15] = Plasma concentration in Sprague-Dawley rat at 10 mg/kg, po administered via gavage every 24 hrs measured at 8 hrs post last dose by LC-MS/MS analysis; type: ADME, organism-based; method in brief: as §2
[16] = Drug uptake in Sprague-Dawley rat myocardium at 10 mg/kg, po administered via gavage every 24 hrs measured at 1 hr post last dose by LC-MS/MS analysis; type: ADME, organism-based; conditions: read-out: Drug uptake; method in brief: as §2
[17] = Drug uptake in Sprague-Dawley rat myocardium at 10 mg/kg, po administered via gavage every 24 hrs measured at 8 hrs post last dose by LC-MS/MS analysis; type: ADME, organism-based; conditions: read-out: Drug uptake; method in brief: as §2
[18] = Ratio of drug level in myocardium to plasma in BALB/c mouse at 10 mg/kg, po administered via gavage every 24 hrs for 7 days measured 1 hr post last dose by LC-MS/MS analysis; type: ADME, organism-based; conditions: myocardium and plasma; method in brief: as §1
[19] = Ratio of drug level in myocardium to plasma in BALB/c mouse at 10 mg/kg, po administered via gavage every 24 hrs for 7 days measured 4 hrs post last dose by LC-MS/MS analysis; type: ADME, organism-based; conditions: myocardium and plasma; method in brief: as §1
[20] = Ratio of drug level in myocardium to plasma in BALB/c mouse at 10 mg/kg, po administered via gavage every 24 hrs for 7 days measured 8 hrs post last dose by LC-MS/MS analysis; type: ADME, organism-based; conditions: myocardium and plasma; method in brief: as §1
[21] = Ratio of drug level in myocardium to plasma in Sprague-Dawley rat at 10 mg/kg, po administered via gavage every 24 hrs measured at 1 hr post dose by LC-MS/MS analysis; type: ADME, organism-based; conditions: myocardium and plasma; method in brief: as §2
[22] = Ratio of drug level in myocardium to plasma in Sprague-Dawley rat at 10 mg/kg, po administered via gavage every 24 hrs measured at 8 hrs post dose by LC-MS/MS analysis; type: ADME, organism-based; conditions: myocardium and plasma; method in brief: as §2
[23] = Ratio of AUC (0 to 24 hrs) in myocardium to plasma in BALB/c mouse at 10 mg/kg, po administered via gavage every 24 hrs for 7 days measured post last dose by LC-MS/MS analysis; type: ADME, organism-based; conditions: myocardium and plasma, read-out: Ratio AUC; method in brief: as §1
Heart [24] = assay: Cardioprotective activity in Langendorff perfused C57BL/6 mouse heart assessed as increase in cardiac contractility at 10 uM perfused for 30 mins in presence of high fat relative to control; type: functional
Method in brief: (§3)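 Isolated C57BL/6 hearts (25-30 g) retrogradely perfused at constant 80 mmHg, 37 °C, 95% O2/5% CO2, with modified Krebs containing 1.2 mM sodium palmitate conjugated to 3% BSA. After 10 min stabilisation, 30 min perfusion with control buffer or compound at 2 or 10 µM. LVdP/dt max and min derived from LV pressure over 40 min; mean ± SEM, n = 12-19, 1-way ANOVA with Bonferroni.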

Heart [25] = assay: Cardioprotective activity in Langendorff perfused C57BL/6 mouse heart assessed as increase in cardiac relaxation at 10 uM perfused for 30 mins in presence of high fat relative to control; type: functional; method in brief: as §3
Heart [26] = assay: Cardioprotective activity against Langendorff perfused C57BL/6 mouse heart assessed as lusitropic effect at 10 uM measured for 40 mins reperfusion period in presence of high fat; type: functional, tissue-based; method in brief: as §3
[27] = Stability of the compound in pH 7.4 PBS buffer at 37 degC after 1 hr; type: physicochemical; conditions: pH 7.4, 1 h
Method in brief: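 Compound incubated 1 h in pH 7.4 PBS at 37 °C, then checked for decomposition.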

Heart [28] = assay: Cardioprotective activity in Langendorff perfused C57BL/6 mouse heart perfused for 30 mins in presence of high fat; type: functional, tissue-based

FC1(F)CCC(C(CC2CCCCN2)C2CCCCC2)CC1 (centres undefined)
concentration at 1 h [1]: 3730 ng/mL | half-life at 3 µM [2]: > 8.33 h | half-life at 3 µM [3]: 1.2 h | half-life at 5 µM (CYP2D6): 1.73 h | pIC50 [4]: 4.35 | concentration at 1 h [5]: 346 ng/mL | concentration at 4 h [6]: 172 ng/mL | concentration at 8 h [7]: 192 ng/mL | concentration at 4 h [8]: 1880 ng/mL | concentration at 8 h [9]: 1830 ng/mL | AUC at 24 h [10]: 3760 ng·h/mL | AUC at 24 h [11]: 32400 ng·h/mL | concentration at 1 h [12]: 386 ng/mL | concentration at 2 h [13]: 375 ng/mL | concentration at 4 h [14]: 297 ng/mL | concentration at 8 h [15]: 179 ng/mL | concentration at 1 h [16]: 5910 ng/mL | concentration at 8 h [17]: 1290 ng/mL | Kp at 1 h [18]: 10.7 | Kp at 4 h [19]: 10.9 | Kp at 8 h [20]: 9.5 | Kp at 1 h [21]: 15.3 | Kp at 8 h [22]: 7.2 | Kp [23]: 8.6 | fold change (FC) (Heart [24]): 1.8 | fold change (FC) (Heart [25]): 2.7 | Activity (Heart [26]): Active | Stability [27]: Stable | Activity (Heart [28]): Dose-dependent effect
